From ChEMBL document CHEMBL1126019, “Synthesis, stability, and biological evaluation of water-soluble prodrugs of a new echinocandin lipopeptide. Discovery of a potential clinical agent for the treatment of systemic candidiasis and Pneumocystis carinii pneumonia (PCP)” (J Med Chem, 1992) come the findings set out here.

SMILES strings stand for the structures. pIC50: −log10 of the molar value. Numbered stars: 1 amine (or outer) side, 2 acyl side, 3 side chain; on linkers, the order of the positions; unused ones are H or OH. Bridge positions count the residues as written; N and C are the ends. Square brackets hold non-standard residues; d marks the D form. Peptide text beside a SMILES is read from it. * marks the point of attachment. Orn(4R-OH,5R-OH) = O=C([C@H](C[C@@H](O)[C@@H](O)N[*:3])N[*:1])[*:2]; hTyr(3S-OH,4S-OH) = N[C@H](C(=O)O)[C@H](O)[C@@H](O)c1ccc(O)cc1; Pro(3S-OH,4S-Me) = C[C@H]1CN[C@H](C(=O)O)[C@H]1O; Benzoyl(4-octyloxy) = CCCCCCCCOc1ccc(C(=O)*)cc1; Hyp = O=C(O)[C@@H]1C[C@@H](O)CN1

In assay [1] the test system is Fungi. Briefly: (§1) Minimum fungicidal concentration against Candida albicans MY 1028. The assay is classed as functional, organism-based. A digest of the protocol:
(§2)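 Clinical isolates in yeast nitrogen base with 1% dextrose, inoculated with about 5×10^3 CFU per well. Drug was tested by 2-fold serial dilution from 128 to 0.06 µg/mL, with growth for 24 h at 35 °C. 1.5-µL aliquots were then spotted onto Sabouraud dextrose agar and incubated at 35 °C for 24 h. MFC was the lowest concentration giving fewer than five colonies per spot. Duplicate determinations.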

For assay [2], the system named is Fungi. Briefly: (§3) Minimum fungicidal concentration against Candida parapsilosis MY 1010. The format is functional, organism-based. A digest of the protocol: as §2
For assay [3], the system named is Fungi. Briefly: (§4) Minimum fungicidal concentration against Candida tropicalis MY 1012. The format is functional, organism-based. A digest of the protocol: as §2
The subject of assay [4] is Fungi. The assay is described as follows: Minimum fungicidal concentration against Candida pseudotropicalis MY 1100. The assay is classed as functional, organism-based. The method, boiled down: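 Clinical isolates were inoculated at about 5×10^3 CFU into yeast nitrogen base with 1% dextrose, with drug in 2-fold dilutions from 128 to 0.06 µg/mL, and grown 24 h at 35 °C. Then 1.5 µL aliquots were spotted on Sabouraud dextrose agar and held 24 h at 35 °C. MFC is the lowest concentration giving fewer than five colonies per spot, from duplicate determinations.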

For assay [5], the species on record is Homo sapiens. Briefly: Hemolytic potential was determined as the minimum lytic concentration against human red blood cells. The assay is classed as functional, cell-based. A digest of the protocol: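 Compounds were serially diluted in water containing 10% DMSO and added to whole human blood, then incubated 2 h at 37 °C. Red cell lysis was scored visually, and the lowest lytic concentration was recorded.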

The nature of assay [6]: Inhibitory activity against glucan synthesis. The format is functional.
The test system of assay [7] is Fungi. The assay is described as follows: (§5) Minimum fungicidal concentration against Candida albicans MY 1055. The format is functional, organism-based. The method, boiled down:
as §2

In assay [8] the test system is Candida albicans. The assay is described as §1. The assay is classed as functional, organism-based. The method, boiled down:
as §2

Assay [9] has as its system Candida parapsilosis. Described as §3. The format is functional, organism-based. A digest of the protocol:
as §2

Assay [10] concerns Candida tropicalis. The assay is described as §4. The format is functional, organism-based. The method, boiled down: as §2
The species named for assay [11] is Mus musculus. The assay is described as follows: Minimum effect dose required to reduce the number of colony forming units in per gram kidney of mice after being challenged, by tail vein injection, with 5 X l0e4 cells of Candida albicans (MY 1055). The format is functional. The method, boiled down: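 DBA/2 mice (5 per dose level) were infected intravenously and dosed ip with vehicle sham or 1.5, 3.0 or 6.0 mg/kg twice daily for 4 days. On day 7 post-infection, kidneys were cultured on SDA (35 °C, 24 h) and CFU/g counted. MED99 is the dose giving ≥99% CFU/g reduction versus vehicle sham.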

The species named for assay [12] is Rattus norvegicus. Briefly: Minimum effect dose required to reduce the number of alveolor cyst load in rat Pneumocystis carinii pneumonia assay. The assay is classed as functional. A digest of the protocol:
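Immunosuppressed Sprague-Dawley rats with confirmed infection (5 per dose level) were dosed subcutaneously, 0.15 and 0.60 mg/kg twice daily for 4 days. On day 5, lungs were homogenized and cysts counted microscopically in a known amount of homogenate. MED90 is the dose giving ≥90% cyst reduction versus vehicle sham controls.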

Assay [13] deals with Candida albicans. The description is as §5. The assay is classed as functional, organism-based. The method, boiled down: as §2

`CCC(C)CC(C)CCCCCCCCC(=O)N[C@H]1C[C@@H](O)[C@@H](O)NC(=O)[C@@H]2[C@@H](O)CCN2C(=O)[C@H]([C@@H](O)CC(N)=O)NC(=O)[C@H]([C@H](O)[C@@H](O)c2ccc(O)cc2)NC(=O)[C@@H]2C[C@@H](O)CN2C(=O)[C@H]([C@H](C)O)NC1=O` (stereo not given in full): the Concentration is 0.125 µg/mL in assay [1]; 4 µg/mL in [2]; 0.06 µg/mL in [3]; 2 µg/mL in assay [4]; over 400 µg/mL in assay [5]; 0.25 µg/mL in assay [7]. Besides, the pIC50 – broadly, −log10 of the IC50, conventionally taken in molar units – in assay [6] was 7.15.
Take `CCCCCCCCOc1ccc(C(=O)N[C@H]2C[C@@H](O)[C@@H](O)NC(=O)[C@@H]3[C@@H](O)[C@@H](C)CN3C(=O)[C@H]([C@@H](C)O)NC(=O)[C@H]([C@H](O)[C@@H](O)c3ccc(O)cc3)NC(=O)[C@@H]3C[C@@H](O)CN3C(=O)[C@H]([C@@H](C)O)NC2=O)cc1` [CILOFUNGIN] ({Benzoyl(4-octyloxy)}-[Orn(4R-OH,5R-OH)]T[Hyp][hTyr(3S-OH,4S-OH)]T[Pro(3S-OH,4S-Me)]; lactam 1-C): the Concentration in [8] was 0.5 µg/mL; in [9], 16 µg/mL; in [10], 0.25 µg/mL; in assay [5] it was over 400 µg/mL; in [13], 0.5 µg/mL. The MED99 in [11] came to 3 mg/kg. Also, the MED90 in assay [12] was over 2.5 mg/kg. In assay [6], this compound gave a pIC50 of 6.00.
